Test results as given in paper PMC5858514 (Theranostics, 2018).

How the values were obtained:
MDA-MB-231 tumor = assay: In vivo antitumor activity; design: species or system mice; details: three i.v. injections every other day, 6 mg/kg PTX equivalent
Method in brief: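 Female BALB/c nude mice were fed a folate-deficient diet for 6 days, then given MDA-MB-231 cells at the right axillary fossa. Treatment began at tumor volumes of 80–150 mm3, n = 5 per group, with a PBS (pH 7.4) control. Dosing was 6 mg/kg PTX equivalent by tail vein, three injections every other day. Tumor volume was measured every other day. Excised tumors were assayed for CD46 protein.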

MDA-MB-231 cells = assay: Apoptosis study, Annexin V-FITC/PI flow cytometry; format: cell-based, human; details: MDA-MB-231, 24 h
Method in brief: (§1)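 Annexin V-FITC/PI apoptosis assay. Media: MDA-MB-231 in L-15, OVCAR3 in DMEM, U87MG in MEM; all with 10% FBS, 37 °C, 5% CO2. Cells in 6-well plates got 200 μL of 1 mg/mL test compound for 24 h, then two PBS (pH 7.4) washes. Binding buffer, propidium iodide and Annexin V-FITC were added before flow cytometry. Q2 was early apoptotic and Q4 late apoptotic; Q2+Q4 was taken as […].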

[1] = Toxicity in the therapy study: body weight and histopathology; format: in vivo, mice
Method in brief: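 Female nude mice bearing MDA-MB-231 tumors, n = 5 per group with a PBS (pH 7.4) control. They received 6 mg/kg PTX equivalent i.v. by tail vein, three doses every other day. Body weight was recorded every other day. Liver and kidneys were excised for pathology.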

U87MG cells = assay: Apoptosis study, Annexin V-FITC/PI flow cytometry; format: cell-based, human; details: 24 h
Method in brief: as §1

OVCAR3 cells = assay: Apoptosis study, Annexin V-FITC/PI flow cytometry; format: cell-based, human; details: OVCAR3, 24 h
Method in brief: as §1

[2] = system: MDA-MB-231, OVCAR3, and U87MG cell lines; assay: Cell viability MTT assay, three tumor cell lines stated together; format: cell-based, human; details: maximum / at the highest dose
Method in brief: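 MTT viability assay. Cells at 5 × 10^3 per well, kept at 37 °C, 5% CO2 with 10% FBS: MDA-MB-231 in L-15, OVCAR3 and 293T in DMEM, U87MG in MEM. Test compound from 3 pM to 1.6 nM for 24 h, six replicates. MTT (5 mg/mL stock) added for 4 h, medium replaced with DMSO, absorbance read at 490 nm.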

CC(=O)O[C@H]1C(=O)[C@@]2(C)[C@H]([C@H](OC(=O)c3ccccc3)[C@]3(O)C[C@H](OC(=O)[C@H](O)[C@@H](NC(=O)c4ccccc4)c4ccccc4)C(C)=C1C3(C)C)[C@]1(OC(C)=O)CO[C@@H]1C[C@@H]2O [PTX, paclitaxel]
tumor volume inhibition (MDA-MB-231 tumor): 41.04% | cells undergoing early apoptosis (Q2) (MDA-MB-231 cells): 33.8% | late apoptotic cells (Q4) (MDA-MB-231 cells): 1.3% | histopathological examination (H&E) of liver and kidneys / major organs ([1]; after treatment, compared with control group): no distinct pathologic changes | body weight loss ([1]; day 21 post initial treatment, 6 mg/kg i.v. x3): 0.65 ± 0.02 g | change in body weight ([1]; over the study period, 6 mg/kg PTX equivalent i.v. x3): significant decrease | cells undergoing early apoptosis (Q2) (U87MG cells): 29.8% | late apoptotic cells (Q4) (U87MG cells): 3.1% | cells undergoing early apoptosis (Q2) (OVCAR3 cells): 21.8% | late apoptotic cells (Q4) (OVCAR3 cells): 2.5% | cell inhibition ratio [2]: 63%
